Measured values: ChEMBL document CHEMBL2390820, “3-Biphenylimidazo[1,2-a]pyridines or [1,2-b]pyridazines and analogues, novel Flaviviridae inhibitors” (Eur J Med Chem, 2013)
Values after ≈ are worked out from the molar mass of the structure shown.

Columns and labels:
[1] = Selectivity index, ratio of CC50 for MDBK cells to EC50 for BVDV NADL infected in MDBK cells
Summary of the method: (§1)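 Selectivity index is the ratio of CC50 from the 3-day MTS/PMS proliferation assay to EC50 in the same cell line. For Huh 5-2 the EC50 is from the luciferase replicon assay; for MDBK it is from the MTS CPE assay.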

[2] = Selectivity index, ratio of CC50 for Huh5-2 cells to EC50 for HCV genotype 1b infected in Huh5-2 cells; parameters: species or system Huh-5-2; summary of the method: as §1
[3] = Cytotoxicity against MDBK cells assessed as growth inhibition after 3 days by MTS assay; type: cell-based, Bos taurus; settings: cattle
Summary of the method: (§2)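 MDBK or Huh 5-2 cells were seeded at 5 × 10³/well in MEM-FCS, with serial compound dilutions added 24 h later. Cells proliferated 3 days at 37 °C, then metabolic activity was read by MTS/PMS. CC50 is the concentration inhibiting proliferation of exponentially growing cells by 50%, by linear interpolation.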

Hepatitis C virus = assay: Antiviral activity against HCV genotype 1b infected in Huh5-2 cells assessed as inhibition of viral replication after 4 days by luciferase reporter gene assay; type: functional, organism-based, Hepacivirus hominis, Huh-5-2; settings: Hepatitis C virus, genotype 1b, Huh-5-2, 96 h
Summary of the method: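 Huh 5-2 cells carrying the HCV subgenomic luciferase replicon were seeded at 5 × 10³/well with compound and incubated 4 days at 37 °C. Medium was removed and luciferase activity quantified. EC50 is the minimum concentration reducing replicon-driven luciferase signal by 50%.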

[4] = Antiviral activity against BVDV NADL infected in MDBK cells assessed as inhibition of virus-induced cytopathic effect formation after 5 days by MTS assay; type: functional, cell-based, Bovine viral diarrhea virus 1-NADL; settings: Bovine viral diarrhea virus isolates and strains, 120 h
Summary of the method: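 MDBK cells were seeded at 5 × 10³/well in MEM-FCS and held 24 h at 37 °C, 5% CO₂. Medium was replaced with 5-fold serial compound dilutions, then BVDV inoculum was added at MOI 2. CPE was read by MTS as OD at 490 nm. EC50 is the concentration giving 50% protection against virus-induced CPE, by linear interpolation.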

[5] = Cytotoxicity against human Huh5-2 cells assessed as growth inhibition after 3 days by MTS assay; type: cell-based, Huh-5-2; summary of the method: as §2

Row | EC50 (Hepatitis C virus) | Compound | Ratio CC50/EC50 [1] | Ratio CC50/EC50 [2] | CC50 at 72 h [3] | EC50 [4] | CC50 at 72 h [5]
1 | 11.1 µg/mL (≈ 30 µM) | Fc1ccc(-c2nc3ccccn3c2-c2cccc(-c3ccsc3)c2)cc1 | 3 | 5.1 | 7 µg/mL (≈ 18.9 µM) | 2.3 µg/mL (≈ 6.21 µM) | 56.7 µg/mL (≈ 153 µM)
2 | 48.9 µg/mL (≈ 125 µM) | COc1ccccc1-c1nc2ccccn2c1-c1cccc(-c2ccccc2O)c1 | 1.9 | 2 | 14.4 µg/mL (≈ 36.7 µM) | 7.55 µg/mL (≈ 19.2 µM) | 95.8 µg/mL (≈ 244 µM)
3 | 11.3 µg/mL (≈ 25.6 µM) | Fc1ccc(-c2nc3ccc(-c4ccccc4)nn3c2-c2cccc(-c3ccccc3)c2)cc1 | 20 | 1.4 | 25 µg/mL (≈ 56.6 µM) | 1.23 µg/mL (≈ 2.79 µM) | 15.9 µg/mL (≈ 36 µM)
4 | 11.1 µg/mL (≈ 24.7 µM) | COc1ccccc1-c1nc2ccc(-c3ccsc3)nn2c1-c1cccc(-c2ccoc2)c1 |  | 1.4 | > 100 µg/mL | > 100 µg/mL | 15.7 µg/mL (≈ 34.9 µM)
5 | 3.8 µg/mL (≈ 7.99 µM) | COc1ccccc1-c1nc2ccc(-c3ccsc3)nn2c1-c1cccc(-c2cccc(O)c2)c1 |  | 20.8 | > 100 µg/mL | > 100 µg/mL | 78.5 µg/mL (≈ 165 µM)
6 | 17.5 µg/mL (≈ 38.2 µM) | COc1ccccc1-c1nc2ccc(-c3ccsc3)cn2c1-c1cccc(-c2ccccc2)c1 | >1.5 | 3.3 | > 100 µg/mL | 68.6 µg/mL (≈ 150 µM) | 56.8 µg/mL (≈ 124 µM)
7 | 20.2 µg/mL (≈ 55.3 µM) | Fc1ccc(-c2nc3ccccn3c2-c2cccc(-c3ccncc3)c2)cc1 | 7.1 | 2.3 | 7 µg/mL (≈ 19.2 µM) | 0.98 µg/mL (≈ 2.68 µM) | 45.5 µg/mL (≈ 125 µM)
8 | 4.5 µg/mL (≈ 10.2 µM) | Fc1ccc(-c2nc3ccc(-c4ccccc4)cn3c2-c2ccc(-c3ccccc3)cc2)cc1 |  | 2.5 | 30 µg/mL (≈ 68.1 µM) | > 30 µg/mL | 11.4 µg/mL (≈ 25.9 µM)
9 | 64.5 µg/mL (≈ 148 µM) | c1ccc(-c2cccc(-c3c(-c4ccsc4)nc4ccc(-c5ccsc5)cn34)c2)cc1 | >15.2 | >1.8 | > 100 µg/mL | 6.6 µg/mL (≈ 15.2 µM) | > 115 µg/mL
10 | 3.9 µg/mL (≈ 9.16 µM) | CC(C)(C)c1nc2ccc(-c3ccsc3)nn2c1-c1cccc(-c2cccc(O)c2)c1 | >26.7 | 5.2 | > 100 µg/mL | 3.7 µg/mL (≈ 8.69 µM) | 20 µg/mL (≈ 47 µM)
11 | > 112 µg/mL | Fc1ccc(-c2nc3ccc(-c4ccsc4)nn3c2-c2ccc(-c3ccccc3)cc2)cc1 | >1 | >1 | > 50 µg/mL | > 50 µg/mL | > 112 µg/mL
12 | 18.8 µg/mL (≈ 47.9 µM) | COc1ccccc1-c1nc2ccccn2c1-c1cccc(-c2ccc(O)cc2)c1 | >5.6 | 2.3 | > 100 µg/mL | 17.7 µg/mL (≈ 45.1 µM) | 43.8 µg/mL (≈ 112 µM)
13 | 8.7 µg/mL (≈ 21.8 µM) | CC(C)(C)c1nc2ccc(-c3ccsc3)nn2c1-c1cccc(-c2ccoc2)c1 | 2.7 | 6.3 | 4.5 µg/mL (≈ 11.3 µM) | 1.7 µg/mL (≈ 4.26 µM) | 55.1 µg/mL (≈ 138 µM)
14 | 6.7 µg/mL (≈ 14.9 µM) | Fc1ccc(-c2nc3ccc(N4CCOCC4)cn3c2-c2cccc(-c3ccccc3)c2)cc1 | >1 | 1.7 | > 50 µg/mL | > 50 µg/mL | 11.1 µg/mL (≈ 24.7 µM)
15 | 42.5 µg/mL (≈ 104 µM) | CC(C)(C)c1nc2ccc(-c3ccsc3)cn2c1-c1cccc(-c2ccccc2)c1 | >1.6 | >2.4 | > 100 µg/mL | 62.6 µg/mL (≈ 153 µM) | > 123 µg/mL
16 | 30.1 µg/mL (≈ 70.7 µM) | CC(C)(C)c1nc2ccc(-c3ccsc3)nn2c1-c1cccc(-c2ccccc2O)c1 |  | 2.5 | > 100 µg/mL | > 100 µg/mL | 75.3 µg/mL (≈ 177 µM)
17 | 13.5 µg/mL (≈ 35.5 µM) | Oc1ccc(-c2cccc(-c3c(-c4ccc(F)cc4)nc4ccccn34)c2)cc1 |  | 5.1 |  |  | 69.5 µg/mL (≈ 183 µM)
